Measured values gathered from unrelated publications.
Protocols differ between the studies behind these lines.
Target: Receptor-type tyrosine-protein kinase FLT3 (FLT3, Homo sapiens, UniProt P36888)
Residues used in one study (P36888 27-993): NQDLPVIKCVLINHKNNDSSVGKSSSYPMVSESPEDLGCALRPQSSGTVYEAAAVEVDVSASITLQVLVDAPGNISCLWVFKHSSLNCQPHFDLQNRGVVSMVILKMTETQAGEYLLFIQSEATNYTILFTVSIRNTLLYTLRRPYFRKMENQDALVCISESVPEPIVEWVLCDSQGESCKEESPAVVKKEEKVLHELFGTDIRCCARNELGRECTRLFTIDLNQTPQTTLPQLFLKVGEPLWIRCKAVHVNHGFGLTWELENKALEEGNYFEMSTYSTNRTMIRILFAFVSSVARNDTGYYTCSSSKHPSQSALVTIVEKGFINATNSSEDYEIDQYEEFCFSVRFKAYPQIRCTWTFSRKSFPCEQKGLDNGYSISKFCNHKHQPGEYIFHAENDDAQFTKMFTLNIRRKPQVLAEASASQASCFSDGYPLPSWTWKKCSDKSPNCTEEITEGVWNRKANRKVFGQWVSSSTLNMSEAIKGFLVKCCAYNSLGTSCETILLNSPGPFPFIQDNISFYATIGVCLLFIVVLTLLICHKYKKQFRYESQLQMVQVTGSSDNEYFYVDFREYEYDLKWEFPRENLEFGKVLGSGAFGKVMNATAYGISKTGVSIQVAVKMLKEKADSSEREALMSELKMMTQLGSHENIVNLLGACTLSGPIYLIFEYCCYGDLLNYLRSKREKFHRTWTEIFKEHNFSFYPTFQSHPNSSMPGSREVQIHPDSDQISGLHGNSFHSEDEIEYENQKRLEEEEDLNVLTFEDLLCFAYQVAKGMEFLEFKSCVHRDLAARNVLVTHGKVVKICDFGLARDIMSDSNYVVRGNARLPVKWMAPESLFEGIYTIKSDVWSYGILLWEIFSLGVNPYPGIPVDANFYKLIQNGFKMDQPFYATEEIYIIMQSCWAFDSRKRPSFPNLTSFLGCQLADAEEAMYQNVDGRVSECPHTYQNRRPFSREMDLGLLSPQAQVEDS

SMILES | test | endpoint | result
CN(C)c1ncnc(-c2ccc3nc(Nc4cc(CN5CCN(C(=O)CC(F)(F)F)CC5)ccn4)[nH]c3c2)c1Cl | target engagement in cells, BRET | EC50 | > 50000 nM
C[C@H](Nc1ccnc(Nc2cccc(-c3cccnc3)c2)n1)C(=O)O | enzyme activity, inhibitor | IC50 | > 23000 nM
C[C@H](c1ccnc(Nc2nc3ccc(-c4cc(N(C)C)ncn4)cc3[nH]2)c1)N1CCN(C(=O)CC(F)(F)F)CC1 | target engagement in cells, BRET | EC50 | 22000 nM
Cc1cc(Nc2cc(CN3CCOCC3)c3nc(C)c(Cc4ccc(Cl)cc4F)n3n2)n[nH]1 | enzyme activity, inhibitor, TR-FRET | IC50 | 4 nM
Cc1ccc(C(=O)Nc2ccc(Oc3cc4cnn(C)c4cc3-c3cn[nH]c3)c(F)c2)c(=O)n1-c1ccc(F)cc1 | cell growth or viability, ATP luminescence | IC50 | 7 nM
Cc1cc(Nc2cc3ncccc3c(N[C@@H]3C[C@H]4CC[C@@H](C3)N4CCC#N)n2)n[nH]1 | target engagement in cells, inhibitor, BRET | IC50 | 2000 nM
c1cc(Nc2nccc(NC3CCCCC3)n2)cc(-c2ncco2)c1 | enzyme activity, inhibitor | IC50 | 336 nM
CN(C)c1ccc(C=C2C(=O)Nc3ccccc32)cc1 | enzyme activity, inhibitor, radiometric | IC50 | 70 nM
CCCNc1ccnc(Nc2cccc(-c3cccnc3)c2)n1 | enzyme activity, inhibitor | IC50 | < 6 nM
COc1ccc2c(Oc3ccc4c(C(=O)Nc5ccccc5N)cccc4c3)ccnc2c1 | enzyme activity, inhibitor | IC50 | > 500 nM
